Only some compounds are listed: those with a hit (about 9.8% of all), similar ones and a draw of the others.
L major viab: inhibitors of Leishmania major promastigote growth; 9% of 200,000 active; inhibition, % at 10 µM; Leishmania major promastigotes, resazurin fluorescence viability; AID 1063; in the data active = inhibition above about 50%;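 note: promastigotes grown with compound for 44 hours at 28 °C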
Rad51 HR inh: Rad51 (human) homologous recombination inhibition; hRad51 DNA strand exchange, fluorescence dequenching; inhibition, % at 10 µM; 0.085% of 200,000 active;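 active = inhibition above 40% at the single screening dose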;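 note: 0% = DMSO control wells and 100% = blanks with heterologous ssDNA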
Target sequence (Q06609 whole entry, looked up): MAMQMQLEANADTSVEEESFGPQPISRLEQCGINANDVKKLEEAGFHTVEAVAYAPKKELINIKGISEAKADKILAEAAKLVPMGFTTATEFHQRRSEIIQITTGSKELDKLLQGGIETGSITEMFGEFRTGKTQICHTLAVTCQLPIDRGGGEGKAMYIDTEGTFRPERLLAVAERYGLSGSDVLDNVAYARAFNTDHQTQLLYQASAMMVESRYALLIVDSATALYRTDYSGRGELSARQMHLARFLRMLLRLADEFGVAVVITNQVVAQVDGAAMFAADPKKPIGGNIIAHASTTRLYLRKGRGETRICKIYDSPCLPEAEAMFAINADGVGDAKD
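System: hRad51 filaments on single-stranded DNA; reagent: Fluorescein- and BHQ1-tagged 47-mer duplex; compound dosing: one concentration, 10 µM final; timing: filaments 15 min 37 °C, then compound 30 min; measured by: fluorescein emission 520 nm, excitation 485 nm; benchmarks: per-plate controls and blanks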
m-calpain inh: inhibitors of pig calpain II. 0.37% of 220,000 active. AID 1236. purified calpain II, fluorogenic peptide substrate, 30 min. inhibition, % at 16 µM;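 active = inhibition above about 50%, limit read from the data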
PMI act satM6P: PMI (human) activation, high substrate; P34949; coupled PMI enzyme assay, resazurin fluorescence, 20 min; hits give high values; 1 = untreated enzyme, 0 = substrate-free blank; activation factor at 20 µM; 0.34% of 190,000 active; AID 1216;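 active = activation factor of 2 or more at 20 µM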
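Test system: human PMI in coupled enzyme assay; Input: PMI at 15 ng/mL final; Medium: HEPES buffer, pH 7.4; Schedule: 20 min incubation at room temperature; Technique: resorufin fluorescence at Ex 544/Em 590 nm; Compound: 20 µM single dose; Probe or stimulus: Near-saturating mannose-6-phosphate, 1.0 mM.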
WT yeast gro inh: growth inhibition of WT yeast, mitochondrial fusion screen | mitochondrial fusion phenotypic screen, WT strain | inhibition, % at 10 µM | 2.1% of 190,000 active; in the data active = inhibition above about 58%; tested in S. cerevisiae
PMI activator: increases human mannose-6-phosphate isomerase activity | purified human PMI, coupled resazurin fluorescence, 20 min; hits give high values; 1 = vehicle control, 0 substrate-free wells | activation factor at 20 µM | 0.005% of 190,000 active;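 active = activation factor of 2 or more at 20 µM, relative to plate controls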
The depositor's hits bear a star; i = inactive; x = not tested or not shown.

SMILES | L major viab | Rad51 HR inh | m-calpain inh | PMI act satM6P | WT yeast gro inh | PMI activator
O=C1c2ccc(Br)cc2C(=O)N1c1ccc(Cc2ccncc2)cc1 | -2 | 5 | 88* | x | 23 | x
CCC(CC)NC(=O)Nc1cccc(C)c1C | 3 | 19 | -12 | 1 | 4 | 1
Cc1ccc(S(=O)(=O)Nc2ccc(C(=O)Nc3cc(C)on3)cc2)cc1 | 7 | 1 | 0 | 1.1 | -16 | 1
O=C(CSc1nnc(-c2cccnc2)n1Cc1ccco1)Nc1nc(-c2ccc(F)cc2)cs1 | 73* | -2 | -37 | 0.9 | -4 | 0.9
CC(C)(C)C(=O)Nc1cccc(-c2cc(-c3c(Cl)cccc3Cl)no2)c1 | x | 19 | 18 | x | x | x
Cn1cccc1CC(=O)NNC(=S)NC(=O)c1ccc(F)cc1 | x | -22 | 15 | x | x | x
Cc1cc2cc(CNC(=S)NC3CCCCC3)ccc2n1C | -6 | -6 | -1 | 0.9 | 14 | 1
CC(=O)Nc1nc2ccccc2n1CCOc1ccccc1Cl | 99* | -7 | -6 | 0.8 | 18 | 0.8
Cc1ccc(-c2csc(NC(=O)c3ccc(-c4ccccc4)cc3)n2)o1 | 17 | 2 | -10 | 0.8 | 77* | 0.8
CCCn1c(NCc2ccc(N(C)C)cc2)nc2ccccc21 | 23 | -8 | -6 | 0.9 | 7 | 1
CCCCOc1ccc(/C=C/C(=O)Nc2ccc(C(N)=O)cc2)cc1 | 91* | 5 | -9 | 1.1 | -9 | 1.1
CCOc1cc(C(=O)NCCCn2ccnc2)cc(OCC)c1OCC | 54* | -1 | 4 | 0.8 | -11 | 0.9
COc1ccc(CN(CC2CCC(C(=O)O)CC2)C(=S)Nc2cc(C)ccc2C)cc1 (stereo not drawn) | 2 | -8 | -36 | 0.9 | -10 | 0.9
C=CCc1ccc(OCC(O)CN2CCC(Cc3ccccc3)CC2)c(OC)c1 (stereo not drawn) | 100* | 8 | -7 | 1.1 | 44 | 1
COCCNC(=S)N(Cc1cc2cc(C)ccc2n2nnnc12)C1CCCC1 | 12 | -4 | 16 | 1 | 3 | 1.1
Cn1c(N)c(C(=O)COC(=O)CC2CC3CCC2C3)c(=O)n(C)c1=O (stereo not drawn) | -7 | 3 | 92* | 1.1 | 0 | 1.2
COc1ccc(C(=O)C(C)N(C(=O)c2ccc(Cl)cc2Cl)N2C(=O)C3C4C=CC(C4)C3C2=O)cc1 (stereo not drawn) | 90* | 1 | -1 | 0.9 | 32 | 0.9
O=C(CCCCn1c(=O)c2ccccc2n(Cc2ccccc2)c1=O)NC1CCN(Cc2ccccc2)CC1 | 73* | -4 | -7 | 1 | -2 | 0.9
COc1cc(OC)cc(C(=O)N[C@H](C(=O)Nc2cccc(S(=O)(=O)N3CCCC3)c2)C(C)C)c1 | x | x | 10 | x | x | x
COc1cc(NC(=S)N2CCCC(CO)C2)c(OC)cc1Cl (stereo not drawn) | 1 | 9 | 18 | 0.7 | 18 | 1
c1ccc2c(NCCCN3CCOCC3)c3ccccc3nc2c1 | 100* | 13 | -36 | 0.9 | 5 | 0.9
CCOC(=O)c1c(NC(=O)c2cccs2)sc2c1CCN(C(=O)OCC)C2 | 35 | 0 | -33 | 1 | 63* | 0.9
c1ccc(-c2ccccc2OCCCCN2CCCCC2)cc1 | 95* | x | 19 | 0.9 | 4 | 1
Brc1ccc(CSc2nnc(Cc3c[nH]c4ccccc34)o2)cc1 | -1 | x | 70* | 0.9 | 68* | 0.8
CCOC(=O)c1c(C)[nH]c2cc(Br)c(O)cc12 | 17 | 8 | -13 | 1 | -1 | 1
SMILES | L major viab | Rad51 HR inh | m-calpain inh | PMI act satM6P | WT yeast gro inh | PMI activator
N#CC1=C(N)NC(SCC(=O)c2ccc(Br)cc2)=C(C#N)C12CCCCC2 | 100* | x | 20 | 0.9 | 78* | 0.8
COc1ccc(-c2cc(C(F)(F)F)n3nc(C(=O)NCCCN4CCOCC4)cc3n2)cc1 | 57* | -6 | i | 0.9 | -10 | 1
Cc1ccc(C(=O)Nc2ccc(CN3CCCCC3)cc2)c(C)c1 | 74* | x | 28 | 1.1 | 10 | 1
CCN(Cc1ccccc1)C(=O)CCc1nc(-c2ccc(C)cc2)no1 | -1 | 18 | 14 | 1.1 | 22 | 1
CC1CCN(CCOc2cccc(Br)c2)CC1 | 71* | -2 | -6 | 1.2 | -3 | 1.1
OCC1(CCCc2ccccc2)CCN(Cc2cc(F)ccc2F)CC1 | 83* | 34 | -18 | 1 | 8 | 1
O=C(c1cccs1)N1CCN(CCCc2ccccc2)CC1 | 96* | 1 | -15 | 1 | 3 | 0.9
CCOC(=O)c1[nH]c2ccc(OC)cc2c1NC(=S)N1CCN(c2ccccc2)CC1 | 77* | -8 | -7 | 0.9 | 1 | 0.9
O=S(=O)(/N=C(/Nc1ccc(Cl)c(S(=O)(=O)Nc2ccccc2Cl)c1)c1ccc(F)cc1)c1ccccc1 | 4 | 3 | -114 | 0.9 | 9 | 1
N#Cc1ccccc1NC(=O)Nc1ccccc1 | 0 | 5 | -174 | 1 | -3 | 1.1
Clc1ccc(-c2nnnn2-c2ccc(Cl)c(Cl)c2)cc1Cl | 14 | -13 | 55* | 0.9 | 79* | 0.8
O=C(NC(=S)NN1CCCCC1c1cccnc1)c1ccc(Cl)cc1Cl (stereo not drawn) | x | 9 | 5 | x | x | x
CCO[C@H]1OC(C(=O)N2CCN(Cc3ccc4c(c3)OCO4)CC2)=C[C@@H](c2ccccc2)[C@@H]1CCCO | 18 | 1 | -15 | 0.9 | -3 | 0.9
COc1ccc(C)cc1NC(=S)NC(C)c1ccc(OC)c(OC)c1 (stereo not drawn) | 54* | x | -6 | 1 | 64* | 0.9
CCCNC(=O)CN1C(=O)NC(CCSC)C1=O (stereo not drawn) | x | 3 | 11 | x | x | x
Cc1cccc(NC2=C/C(=N/S(=O)(=O)c3cccs3)c3ccccc3C2=O)c1 | 19 | x | 17 | 0.4 | 20 | 1
CCOC(=O)N1CCN(C(=O)/C=C/c2c(C)nn(-c3ccc(F)cc3)c2Cl)CC1 | 13 | -3 | -12 | 1.1 | 7 | 1
COc1ccccc1-n1cc(C(=O)N2CCCC(CO)(Cc3ccccc3C)C2)cn1 (stereo not drawn) | 19 | x | 22 | 1.1 | 12 | 1
CSc1ccccc1C(=O)Nc1cc(C)ccc1C | 5 | 1 | 27 | 1 | 4 | 1
CC1CCCN(C2=NC(=O)/C(=C/c3cn(-c4ccccc4)nc3-c3cccc(S(=O)(=O)N(C)C)c3)S2)C1 (stereo not drawn) | 69* | 5 | -183 | 1 | -13 | 0.9
C=CCc1ccccc1OCCNCCCOC | 83* | x | -4 | 1.1 | -6 | 1.1
O=C(c1cccc(S(=O)(=O)N2CCc3ccccc32)c1)N1CCN(c2ccccn2)CC1 | 22 | -3 | 3 | 1 | -7 | 0.9
O=C(CCl)NN=C(c1ccccc1)c1ccccc1 | 100* | 7 | 17 | 1.3 | -7 | 1.5
O=C(CNc1ccc2ccccc2c1)N/N=C/C=C/c1cccc([N+](=O)[O-])c1 | 0 | -1 | 6 | 0.8 | 3 | 0.7
Cc1cc(C)c(S(=O)(=O)Nc2ccccc2C(=O)OCC(=O)NCc2ccccc2)c(C)c1 | -6 | -7 | -191 | 0.9 | -20 | 0.9

Bioassay records (PubChem)
